# In ChEMBL document CHEMBL1154607, “Searching for new cures for tuberculosis: design, synthesis, and biological evaluation of 2-methylbenzothiazoles” (J Med Chem, 2009):
# Columns and labels:
# [1] = system: Mycobacterium tuberculosis; assay: Antimycobacterial activity against Mycobacterium tuberculosis H37Rv after 7 days by microplate alamar blue assay; assay type: functional; conditions: 168 h
# Procedure, shortened: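 M. tuberculosis H37Rv growth inhibition was read by microplate Alamar blue assay (MABA). The value is reported as the minimum inhibitory concentration (MIC), in μM.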
# [2] = Cytotoxicity against african green monkey Vero cells after 72 hrs; assay type: cell-based; conditions: chlorocebus sabaeus, read-out: MIC
# Procedure, shortened: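 Toxicity was tested in Vero cells, and the value is reported as IC50 in μM.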
# [3] = system: Trypanosoma brucei rhodesiense; assay: Antimicrobial activity against Trypanosoma brucei rhodesiense STIB 900 trypomastigote forms; assay type: functional, organism-based
# Trypanosoma cruzi = assay: Antimicrobial activity against Trypanosoma cruzi Tulahuen C2C4 amastigote forms infected in rat L6 cells; assay type: functional, organism-based
# Leishmania donovani = assay: Antimicrobial activity against Leishmania donovani MHOM/ET/67/L82 axenic amastigote forms; assay type: functional, organism-based
# Plasmodium falciparum = assay: Antimicrobial activity against chloroquine and pyrimethamine-resistant Plasmodium falciparum K1 in erythrocytes; assay type: functional, organism-based
SMILES,MIC [1],MCC at 72 h [2],IC50 [3],IC50 (Trypanosoma cruzi),IC50 (Leishmania donovani),IC50 (Plasmodium falciparum)
Cc1nc2cc(OCc3cc(C(=O)N4CCNCC4)no3)ccc2s1,> 128 µM,–,–,–,–,–
COC(=O)[C@H](NC(=O)c1cc(COc2ccc3sc(C)nc3c2)on1)c1ccccc1,1.9 µM,> 128 µM,89.5 µM,37.5 µM,22.3 µM,3.33 µM
CO[C@H]1/C=C/O[C@@]2(C)Oc3c(C)c(O)c4c(O)c(c(/C=N/N5CCN(C)CC5)c(O)c4c3C2=O)NC(=O)/C(C)=C\C=C\[C@H](C)[C@H](O)[C@@H](C)[C@@H](O)[C@@H](C)[C@H](OC(C)=O)[C@@H]1C [RIFAMPIN],0.1 µM,127 µM,–,–,–,–
Cc1nc2cc(OCc3cc(C(=O)N[C@H](C(=O)O)c4ccccc4)no3)ccc2s1,> 128 µM,–,89.5 µM,> 90 µM,32.3 µM,> 5 µM
Cc1nc2cc(OCc3cc(C(=O)N(C)C)no3)ccc2s1,> 128 µM,–,–,–,–,–
Cc1nc2cc(OCc3cc(C(=O)O)no3)ccc2s1,> 128 µM,–,–,–,–,–
COC(=O)[C@@H](NC(=O)c1cc(COc2ccc3sc(C)nc3c2)on1)c1ccccc1,1.4 µM,> 128 µM,74.2 µM,> 90 µM,27.5 µM,3.97 µM
NNC(=O)c1ccncc1 [ISONIAZID],0.5 µM,> 128 µM,–,–,–,–
COC(=O)c1ccccc1NC(=O)c1cc(COc2ccc3sc(C)nc3c2)on1,30.2 µM,> 128 µM,–,–,–,–
COC(=O)[C@@H](NC(=O)c1nc(COc2ccc3sc(C)nc3c2)cs1)c1ccccc1,62.5 µM,–,37.5 µM,14.5 µM,4.44 µM,4.86 µM
Cc1nc2cc(OCc3cc(C(=O)N4CCCCO4)no3)ccc2s1,7.8 µM,–,–,–,–,–
Cc1nc2cc(OCc3cc(C(=O)N[C@H](C(=O)NO)c4ccccc4)no3)ccc2s1,> 128 µM,–,0.415 µM,6.2 µM,3.25 µM,1.82 µM
CCN(CC)C(=O)c1cc(COc2ccc3sc(C)nc3c2)on1,> 128 µM,–,–,–,–,–
COC(=O)[C@@H](NC(=O)c1cc(COc2cccc3sc(C)nc23)on1)c1ccccc1,7.4 µM,> 128 µM,> 90 µM,18.8 µM,4.12 µM,> 5 µM
Cc1nc2cc(OCc3cc(C(=O)N4CCN(C)CC4)no3)ccc2s1,> 128 µM,> 128 µM,–,–,–,–
Cc1nc2cc(OCc3cc(C(=O)N[C@H](CO)c4ccccc4)no3)ccc2s1,> 128 µM,–,31.2 µM,> 90 µM,> 90 µM,2.56 µM
COC(=O)[C@H](CCSC)NC(=O)c1cc(COc2ccc3sc(C)nc3c2)on1,3.7 µM,> 128 µM,–,–,–,–
COC(=O)[C@H](Cc1ccccc1)NC(=O)c1cc(COc2ccc3sc(C)nc3c2)on1,14.4 µM,> 128 µM,–,–,–,–
COC(=O)[C@@H](NC(=O)c1cc(COc2ccc3sc(-c4cccc(C(F)(F)F)c4)nc3c2)on1)c1ccccc1,59.5 µM,–,–,–,–,–

SMILES,MIC [1],MCC at 72 h [2],IC50 [3],IC50 (Trypanosoma cruzi),IC50 (Leishmania donovani),IC50 (Plasmodium falciparum)
Cc1nc2cc(OCc3cc(C(=O)N[C@H](C(=O)NNC(=O)c4ccncc4)c4ccccc4)no3)ccc2s1,47.5 µM,–,–,–,–,–
COC(=O)[C@@H](NC(=O)c1cc(COc2ccc3sc(C)nc3c2)on1)c1ccccc1Cl,15.5 µM,> 128 µM,–,–,–,–
Cc1nc2cc(OCc3cc(C(=O)NO)no3)ccc2s1,> 128 µM,–,1.85 µM,15.9 µM,6.06 µM,2.76 µM
COC(=O)[C@@H](NC(=O)c1cc(CSc2nc3ccccc3s2)on1)c1ccccc1,13 µM,> 128 µM,88.9 µM,16.9 µM,6.03 µM,> 5 µM
Cc1nc2cc(OCc3cc(C(=O)N4CCCCC4)no3)ccc2s1,120 µM,–,–,–,–,–
Cc1nc2cc(OCc3cc(C(=O)NNC(=O)c4ccncc4)no3)ccc2s1,4.4 µM,> 128 µM,38 µM,> 90 µM,> 90 µM,> 5 µM
COC(=O)[C@@H](NC(=O)c1cc(COc2ccc3sc(C)nc3c2)on1)c1ccc(OC)cc1,12.2 µM,> 128 µM,–,–,–,–
CCCCCCCCCCCCCCCCOP(=O)([O-])OCC[N+](C)(C)C [MILTEFOSINE],–,–,–,–,0.142 µM,–
Cc1nc2cc(OCc3cc(C(=O)NCc4ccccc4)no3)ccc2s1,> 128 µM,–,86.9 µM,> 90 µM,8.8 µM,3.43 µM
COC(=O)[C@@H](NC(=O)c1cc(COc2ccc3sc(C)nc3c2)on1)C(C)C,> 128 µM,–,–,–,–,–
Cc1nc2cc(OCc3cc(C(=O)N4CCOCC4)no3)ccc2s1,> 128 µM,–,–,–,–,–
O=C(Cn1ccnc1[N+](=O)[O-])NCc1ccccc1 [BENZNIDAZOLE],–,–,–,0.521 µM,–,–
CCOC(=O)c1cc(COc2ccc3sc(C)nc3c2)on1,> 128 µM,–,–,–,–,–
COC(=O)[C@@H](NC(=O)c1cc(C)on1)c1ccccc1,37 µM,> 128 µM,> 90 µM,> 90 µM,56.3 µM,> 5 µM
COC(=O)[C@H](CC(C)C)NC(=O)c1cc(COc2ccc3sc(C)nc3c2)on1,3.8 µM,> 128 µM,18.7 µM,12.3 µM,2.79 µM,4.57 µM
COC(=O)[C@@H](NC(=O)c1ccc2sc(C)nc2c1)c1ccccc1,13 µM,> 128 µM,–,–,–,–
COC(=O)[C@@H](NC(=O)c1cc(COc2ccc3sc(C)nc3c2)on1)c1ccc(O)cc1,15.4 µM,> 128 µM,88.9 µM,26.4 µM,4.48 µM,2.5 µM
COC(=O)[C@@H](NC(=O)c1cc(COc2ccccc2)on1)c1ccccc1,3.5 µM,> 128 µM,> 90 µM,45.9 µM,13.5 µM,> 5 µM
COC(=O)[C@@H](NC(=O)c1cc(COc2nc3ccccc3s2)on1)c1ccccc1,15.2 µM,> 128 µM,88.6 µM,26.8 µM,4.99 µM,> 5 µM
